# ERp5 inh = inhibitors of ERp5-driven insulin aggregation, primary screen, biochemical, turbidity, absorbance 650 nm, single point. Protein disulfide-isomerase A6 (Homo sapiens), Q15084. 90 min. inhibition, % at 9.99 µM. 350,000 tested, 0.05% active;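 active = mean replicate inhibition above about 25%, with every replicate also reaching it, limit read from the data, passing the limit was not always enough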
# Target sequence (Q15084 whole entry, looked up): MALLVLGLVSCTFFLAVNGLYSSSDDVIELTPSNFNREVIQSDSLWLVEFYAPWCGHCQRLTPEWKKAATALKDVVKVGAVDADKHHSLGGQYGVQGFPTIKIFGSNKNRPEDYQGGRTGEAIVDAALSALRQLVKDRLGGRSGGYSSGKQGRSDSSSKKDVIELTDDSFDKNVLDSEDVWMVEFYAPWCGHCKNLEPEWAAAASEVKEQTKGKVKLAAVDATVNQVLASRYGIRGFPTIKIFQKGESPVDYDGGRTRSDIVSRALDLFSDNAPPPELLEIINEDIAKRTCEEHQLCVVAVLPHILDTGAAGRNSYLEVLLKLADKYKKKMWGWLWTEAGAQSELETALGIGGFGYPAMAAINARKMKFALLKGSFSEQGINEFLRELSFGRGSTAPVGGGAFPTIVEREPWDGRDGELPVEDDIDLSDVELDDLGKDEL
# IMP-1 inh = IMP-1 metallo-beta-lactamase inhibitors, primary screen, biochemical, epi-absorbance readout, Pseudomonas aeruginosa enzyme; metallo-beta-lactamase IMP-1 (Pseudomonas aeruginosa); purified IMP-1, nitrocefin hydrolysis, epi-absorbance fluorescence; inhibition, % at 5.6 µM; 290,000 tested, 0.45% active; AID 1556, 2009;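 active = inhibition above the mean plus 3 SD of all compounds in the same screening run, cut at about 4.5% in these data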;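 also: 0% = IMP-1 with DMSO and 100% = DMSO wells lacking enzyme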
#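 System: purified recombinant IMP-1 beta-lactamase. Medium: Zinc- and detergent-supplemented HEPES buffer, pH 7.1. Compound: one 5.6 µM dose […]. Schedule: 15 min preincubation plus 25 min reaction at 25 °C. Technique: Epi-absorbance fluorescence, 480 nm excitation, 530 nm emission.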
# PglD inh = C. jejuni PglD acetyltransferase inhibitors, primary screen, biochemical, DTNB colorimetric, single point. UDP-N-acetylbacillosamine N-acetyltransferase PglD (Campylobacter jejuni). purified PglD enzyme, DTNB colorimetric CoA detection. inhibition, % at 12.5 µM. 360,000 tested, 0.098% active. AID 602405, 2012; in the data active = inhibition above about 16%, passing the limit was not always enough
# PDI inh = inhibitors of human PDI, primary screen, biochemical, turbidity, single point, plate reader | Protein disulfide-isomerase (Homo sapiens), P07237 | PDI insulin aggregation turbidity, A650, 90 min | inhibition, % at 10 µM | 350,000 tested, 0.052% active;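 active = mean inhibition across replicates of 30% or more, whatever share of single replicates reach that level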
# VIM-2 inh = VIM-2 metallo-beta-lactamase inhibitors, primary screen, biochemical, epi-absorbance readout, Pseudomonas aeruginosa enzyme; 290,000 tested, 0.89% active; purified VIM-2, nitrocefin hydrolysis, epi-absorbance fluorescence; inhibition, % at 5.6 µM;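 active = inhibition above the mean of all tested compounds plus 3 SD, cutoff set per screening run, cut at about 7.5% in these data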;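 also: red hydrolysis product quenches plate fluorescence so inhibitors raise well fluorescence; 0% = enzyme with DMSO and 100% = DMSO without enzyme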
# PvdQ acylase = P. aeruginosa PvdQ acylase inhibitors, primary screen, biochemical, fluorescence, plate reader and imaging, single point. PvdQ acylase [Pseudomonas aeruginosa LESB58]. purified PvdQ acylase. inhibition, % at 10 µM. 340,000 tested, 0.063% active. AID 488965, 2010; in the data active = inhibition above about 30%, passing the limit was not always enough;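 also: 0% = vehicle neutral wells and 100% = reference inhibitor wells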
# An asterisk follows results filed as active; / = not tested or not shown. Rows were chosen to be rich in hits. Some 1% of all compounds tested hit in one or more screens of this group.
SMILES,ERp5 inh,IMP-1 inh,PglD inh,PDI inh,VIM-2 inh,PvdQ acylase
CN(C)c1ccc(O)c2c1CC1CC3C(N(C)C)C(=O)C(C(N)=O)=C(O)[C@@]3(O)C(=O)C1=C2O (stereo partly specified),1,/,3,0,/,-5
CN(C)CCCNC(=O)[C@H]1[C@H](CO)[C@H]2Cn3c(ccc(-c4ccncc4)c3=O)[C@@H]1N2C(=O)C1CC1,1,/,-4,/,/,/
Cn1cc(SCC(=O)N2CCCc3ccccc32)c2ccccc21,-8,6.9*,2,/,0,-14
Cc1cc(C)nc(NC(=S)NC(=O)c2ccccc2)n1,-1,-3,4,-58,8.4*,-1
CCC[C@@H](CN1CCC[C@H]1CN1C(N)=NC[C@H]1CC(C)C)N1C[C@@H]([C@H](C)CC)N(CCCC2CCCC2)C1=N,27*,/,5,-69,/,-4
CCN(CC)CCCNC(=O)c1ccc2c(Cl)c3c(nc2c1)CCCC3,3,-3,/,21,9.3*,5
CO[C@H]1CN(C)C(=O)c2cc(NC(=O)NC(C)C)ccc2OC[C@@H](C)N(Cc2ccccn2)C[C@H]1C,3,/,0,/,/,/
COc1ccc(/C(=C/Nc2cccc(Br)c2)C(C)=O)cc1OC,1,-3,/,15,9.9*,-16
O=C(CSc1nnc(Nc2ccccc2F)s1)NCC1CCCO1 (stereo unspecified),-10,/,/,4,/,3
COc1ccc2c(c1)c(=O)oc1cc3oc(C)c(C)c3cc12,/,0,/,/,-5,/
COc1cccc(NC(=O)Cn2c3ccccc3c3nc4n(c(=O)c32)CCCS4)c1,-12,4.8*,-1,0,2,-2
CC(=O)NN1C(=O)c2ccc(Oc3cccc([N+](=O)[O-])c3)cc2C1=O,/,6.0*,-1,14,6,-3
CCCNC(=O)[C@H]1[C@H](CO)[C@H]2Cn3c(ccc(C4=CCCC4)c3=O)[C@@H]1N2C(=O)CC1CC1,6,/,4,/,/,/
C=CCNc1nc(Nc2ccc([N+](=O)[O-])cc2)nc(OCC)n1,-3,0,/,-4,0,-8
COc1cc(NC(=O)c2cc3c(Cl)nc4ccccc4c3s2)cc(OC)c1OC,/,-2,/,7,-2,-7
CN1C(=O)c2cc(NC(=O)C3CC3)ccc2OC[C@H]2O[C@H](CC(=O)NCCN3CCCC3)CC[C@H]21,/,/,3,/,/,/
NC(=S)c1cc2cc(Cl)ccc2oc1=O,2,7.0*,-5,6,2,/
Cc1ccc(C2=C(c3ccc([N+](=O)[O-])cc3)C(=O)OC2)cc1C,-3,13*,/,15,-2,6
O=C(C1=C[C@@H](c2csc3ccccc23)C[C@@H](OCCCCO)O1)N1CCCCCCC1,0,/,-3,/,/,/
CCC(=O)N1[C@H](CO)[C@@H](c2ccccc2)C12CN(C(=O)c1cnccn1)C2,2,/,/,/,/,/
Cc1ccc2oc(=O)c3cc(C(=O)NCCCN4CC(C)CC(C)C4)sc3c2c1 (stereo unspecified),5,-2,0,-4,10*,7
CC(=O)N1CC[C@@H]2[C@@H](CO)N(C)c3ccc(-c4ccccc4)cc3[C@@H]21,-4,/,1,/,/,/
CO[C@H](CN(C)S(=O)(=O)c1ccc(F)cc1)[C@H](C)CN(C(=O)Nc1ccccc1F)[C@@H](C)CO,3,/,2,/,/,/
Cc1noc(C)c1NC(=O)Nc1ccc2c(c1)C(=O)N([C@H](C)CO)C[C@@H](C)[C@@H](CN(C)C(=O)Nc1ccc(F)cc1)O2,51*,/,-1,/,/,/
COC(=O)c1cc2c(=O)c3ccccc3oc2nc1/C=C/N(C)C,1,3,-8,-7,7.7*,-12
Nc1nc2c3ccccc3nc(C3CC3)n2n1,/,-3,3,3,8.2*,9
